Measured values from ChEMBL document CHEMBL1139167, “Synthesis and evaluation of diverse thio avarol derivatives as potential UVB photoprotective candidates” (Bioorg Med Chem Lett, 2007).
The source made the active and inactive calls. The rule behind the calls is not given here.

What was measured:
[1] = Toxicity assessed as inhibition of cell viability of UVB irradiated human HaCaT cells at 10 uM administered 2 hrs before irradiation by MTT assay; format: cell-based; settings: read-out: Inhibition
Procedure, shortened: (§1)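 HaCaT cells in DMEM/10% FBS were pretreated with compounds in ethanol (final ≤0.1%) 2 h before a single 40–50 mJ/cm² UVB dose. Viability was read by MTT reduction to formazan 24 h after irradiation. Inhibition is expressed relative to maximal viability of drug-free samples, means ± SEM (n = 6).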

[2] = Toxicity assessed as inhibition of cell viability of UVB irradiated human HaCaT cells at 5 uM administered 2 hrs before irradiation by MTT assay; format: cell-based; settings: read-out: Inhibition; procedure, shortened: as §1
HaCaT [3] = test: Inhibition of TNFalpha production in UVB irradiated human HaCaT cells at 10 uM administered 2 hrs before irradiation by fluoroimmunoassay; format: functional
Procedure, shortened: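 Confluent HaCaT cells (seeded at 2 × 10^5 cells/mL in DMEM/10% FBS) received compounds in ethanol (final ≤0.1%) 2 h before 40–50 mJ/cm² UVB. […] IC50 with 95% CI came from at least four concentrations.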

HaCaT [4] = test: Inhibition of TNFalpha production in UVB irradiated human HaCaT cells at 5 uM administered 2 hrs before irradiation by fluoroimmunoassay; format: functional
Procedure, shortened: (§2)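 Confluent HaCaT cells (seeded at 2 × 10^5 cells/mL in DMEM/10% FBS) received compounds in ethanol (final ≤0.1%) 2 h before 40–50 mJ/cm² UVB.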

HaCaT [5] = test: Inhibition of TNFalpha production in UVB irradiated human HaCaT cells administered 2 hrs before irradiation by fluoroimmunoassay; format: functional, cell-based; settings: light or radiation study; procedure, shortened: as §2
Neutrophil = test: Antioxidant activity assessed as inhibition of reactive oxygen species generation in TPA-stimulated human neutrophils
HaCaT [6] = test: Inhibition of NF-kappaB activation in UVB irradiated human HaCaT cells at 10 uM administered 2 hrs before irradiation by EMSA

| Structure (SMILES) | cytotoxicity at 2 h, 10 µM [1] | cytotoxicity at 2 h, 5 µM [2] | Inhibition (HaCaT [3]) | Inhibition (HaCaT [4]) | IC50 (HaCaT [5]) | Activity (Neutrophil) | Activity (HaCaT [6]) |
| --- | --- | --- | --- | --- | --- | --- | --- |
| CC1=CCC[C@H]2[C@](C)(Cc3cc(O)c(SCCO)c(SCCO)c3O)[C@@H](C)CC[C@]12C | 28.5% | 18.1% | – | – | – | – | – |
| CC1=CCC[C@H]2[C@](C)(Cc3cc(O)c(Sc4ccc(C)cc4)c(Sc4ccc(C)cc4)c3O)[C@@H](C)CC[C@]12C | 0% | 0% | 0% | 0% | – | – | – |
| CC1=CCC[C@H]2[C@](C)(Cc3cc(O)c(Sc4ccc(C)cc4)cc3O)[C@@H](C)CC[C@]12C | 0% | 0% | 0% | 0% | – | – | – |
| CC1=CCC[C@H]2[C@](C)(Cc3cc(O)c(Sc4ccccc4)cc3O)[C@@H](C)CC[C@]12C | 0% | 0% | 74.3% | 53.6% | 4.2 µM | Dose-dependent effect | Active |
| CC1=CCC[C@H]2[C@](C)(Cc3cc(O)cc(SCC(O)CO)c3O)[C@@H](C)CC[C@]12C (some centres undefined) | 14% | 13.6% | – | – | – | – | – |
| CC1=CCC[C@H]2[C@](C)(Cc3cc(O)c(SCC(=O)O)cc3O)[C@@H](C)CC[C@]12C | 13.3% | 12.4% | – | – | – | – | – |
| CC1=CCC[C@H]2[C@](C)(Cc3cc(O)c(Sc4ccccc4)c(Sc4ccccc4)c3O)[C@@H](C)CC[C@]12C | 0% | 0% | 0% | 0% | – | – | – |
| CC1=CCC[C@H]2[C@](C)(Cc3cc(O)cc(Sc4ccc(C)cc4)c3O)[C@@H](C)CC[C@]12C | 0% | 0% | 0% | 0% | – | – | – |
| CC1=CCC[C@H]2[C@](C)(Cc3cc(O)cc(SCC(=O)O)c3O)[C@@H](C)CC[C@]12C | 28.5% | 18.3% | – | – | – | – | – |
| CC1=CCC[C@H]2[C@](C)(Cc3cc(O)cc(Sc4ccccc4)c3O)[C@@H](C)CC[C@]12C | 0% | 0% | 92.7% | 55.4% | 3.7 µM | Dose-dependent effect | Active |
| CC1=CCC[C@H]2[C@](C)(Cc3cc(O)cc(SCCO)c3O)[C@@H](C)CC[C@]12C | 22.5% | 20.6% | – | – | – | – | – |
| CC1=CCC[C@H]2[C@](C)(Cc3cc(O)c(SCC(O)CO)cc3O)[C@@H](C)CC[C@]12C (some centres undefined) | 18.6% | 12.6% | – | – | – | – | – |
| COc1cc2ccc(=O)oc2c(O)c1O [FRAXETIN] | 3.4% | 0% | 68.1% | 58.6% | 2.8 µM | – | – |
| CC1=CCC[C@H]2[C@](C)(Cc3cc(O)c(SCCO)cc3O)[C@@H](C)CC[C@]12C | 48.4% | 21.4% | – | – | – | – | – |
